In ChEMBL document CHEMBL3120089, “Indoloditerpenes from a marine-derived fungal strain of Dichotomomyces cejpii with antagonistic activity at GPR18 and cannabinoid receptors” (J Nat Prod, 2014):
The source made the active and inactive calls. No cut-off for these calls is given here.

What was measured:
[1] = target: T1, G-protein coupled receptor 55 (Homo sapiens, UniProt Q9Y2T6); assay: Antagonist activity at human GPR55 expressed in CHO cells assessed as inhibition of LPI-mediated beta-arrestin recruitment after 90 mins by beta-galactosidase reporter gene assay; format: cell-based
In short: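 CHO cells stably expressing GPR55; PathHunter β-galactosidase complementation. 20,000 cells/well seeded in Opti-MEM with 2% FCS and selection antibiotics, 24 h at 37 °C. Compounds added in PBS with 10% DMSO and 0.1% BSA, 90 min at 37 °C, against a constant 1 μM LPI. Galacton-Star/Emerald-II lysis reagent for 60 min at rt, then luminescence read. IC50 from three independent experiments in duplicate.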

Cannabinoid receptor 2 [2] = target: T2, Cannabinoid receptor 2 (Homo sapiens, UniProt P34972); assay: Displacement of [3H]-CP55940 from human CB2 receptor expressed in CHO cells; format: cell-based
In short: (§1)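 Competition binding against agonist radioligand [3H]CP55,940 at CB1 or CB2 receptors. Compound stocks in DMSO, final DMSO 2.5%. Ki from concentration–inhibition curves; three independent experiments in duplicate.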

[3] = target: T3, N-arachidonyl glycine receptor (Homo sapiens, UniProt Q14330); assay: Inverse agonist activity at human GPR18 expressed in CHO cells assessed as inhibition of 7.5 uM THC-mediated beta-arrestin recruitment after 90 mins by beta-galactosidase reporter gene assay; format: cell-based
T3 sequence (Q14330 whole entry): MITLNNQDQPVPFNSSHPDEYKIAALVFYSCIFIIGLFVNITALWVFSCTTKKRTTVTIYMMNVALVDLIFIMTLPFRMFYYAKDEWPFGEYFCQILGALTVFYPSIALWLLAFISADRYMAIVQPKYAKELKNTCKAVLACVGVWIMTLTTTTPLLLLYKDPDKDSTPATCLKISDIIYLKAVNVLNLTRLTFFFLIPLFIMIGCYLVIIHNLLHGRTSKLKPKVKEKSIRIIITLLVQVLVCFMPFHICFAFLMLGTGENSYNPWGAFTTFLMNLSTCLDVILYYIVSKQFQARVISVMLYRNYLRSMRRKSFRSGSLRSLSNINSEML

[4] = target: T1, G-protein coupled receptor 55; assay: Antagonist activity at human GPR55 expressed in CHO cells assessed as inhibition of LPI-mediated beta-arrestin recruitment at 10 uM after 90 mins by beta-galactosidase reporter gene assay relative to control; format: cell-based
In short: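 PathHunter β-galactosidase β-arrestin assay in CHO cells stably expressing GPR55. Cells incubated 24 h at 37 °C before use. Screening at 10 μM compound against 1 μM LPI, 90 min at 37 °C. Chemiluminescent Galacton-Star detection for 60 min at rt. Result given as % inhibition; three independent experiments in duplicate.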

Cannabinoid receptor 1 = Cannabinoid receptor 1 (Homo sapiens, UniProt P21554); assay: Displacement of [3H]-CP55940 from human CB1 receptor expressed in CHO cells; format: cell-based; settings: for inhibition: concentration not given here; in short: as §1
[5] = target: T3, N-arachidonyl glycine receptor; assay: Antagonist activity at human GPR18 expressed in CHO cells assessed as inhibition of […] uM THC-mediated beta-arrestin recruitment after 90 mins by beta-galactosidase reporter gene assay; format: cell-based
[6] = Solubility of the compound in water; format: physicochemical; settings: buffer
L6 = assay: Cytotoxicity against rat L6 cells assessed as growth inhibition after 70 hrs by Alamar Blue assay; format: cell-based; settings: L6, 70 h
Cannabinoid receptor 2 [7] = target: T2, Cannabinoid receptor 2; assay: Antagonist activity at human CB2 receptor expressed in CHO cells assessed as inhibition of forskolin-induced cAMP accumulation incubated for 5 mins followed by forskolin challenge measured after 15 mins by liquid scintillation counting analysis in presence of [3H]cAMP; format: functional, cell-based
In short: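 CHO cells stably expressing human CB2; adenylate cyclase inhibition measured as intracellular cAMP, quantified by a cAMP competition binding assay; three independent experiments in duplicate.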

T2 sequence (P34972 whole entry): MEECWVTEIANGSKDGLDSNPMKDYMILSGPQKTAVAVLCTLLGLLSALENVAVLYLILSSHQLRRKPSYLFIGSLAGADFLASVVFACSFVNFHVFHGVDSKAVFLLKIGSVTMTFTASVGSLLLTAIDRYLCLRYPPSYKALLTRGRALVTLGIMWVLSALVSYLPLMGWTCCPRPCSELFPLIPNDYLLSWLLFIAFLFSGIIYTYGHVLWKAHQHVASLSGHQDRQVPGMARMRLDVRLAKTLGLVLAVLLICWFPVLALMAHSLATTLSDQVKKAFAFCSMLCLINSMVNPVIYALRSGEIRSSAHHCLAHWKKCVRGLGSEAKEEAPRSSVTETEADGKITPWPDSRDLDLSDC
Chain of Cannabinoid receptor 1 (P21554 whole entry): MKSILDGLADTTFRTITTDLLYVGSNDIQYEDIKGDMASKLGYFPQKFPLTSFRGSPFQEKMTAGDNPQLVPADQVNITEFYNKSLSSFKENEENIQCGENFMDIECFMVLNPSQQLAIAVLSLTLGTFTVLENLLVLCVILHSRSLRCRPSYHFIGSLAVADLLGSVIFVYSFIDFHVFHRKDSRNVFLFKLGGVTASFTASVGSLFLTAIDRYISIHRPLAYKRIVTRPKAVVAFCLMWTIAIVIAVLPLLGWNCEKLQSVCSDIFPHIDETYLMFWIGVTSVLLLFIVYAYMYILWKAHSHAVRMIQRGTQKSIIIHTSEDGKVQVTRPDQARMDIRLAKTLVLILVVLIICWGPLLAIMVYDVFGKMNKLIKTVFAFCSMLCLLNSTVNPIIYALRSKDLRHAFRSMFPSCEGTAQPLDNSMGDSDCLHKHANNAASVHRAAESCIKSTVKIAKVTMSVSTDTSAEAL
T1 sequence (Q9Y2T6 whole entry): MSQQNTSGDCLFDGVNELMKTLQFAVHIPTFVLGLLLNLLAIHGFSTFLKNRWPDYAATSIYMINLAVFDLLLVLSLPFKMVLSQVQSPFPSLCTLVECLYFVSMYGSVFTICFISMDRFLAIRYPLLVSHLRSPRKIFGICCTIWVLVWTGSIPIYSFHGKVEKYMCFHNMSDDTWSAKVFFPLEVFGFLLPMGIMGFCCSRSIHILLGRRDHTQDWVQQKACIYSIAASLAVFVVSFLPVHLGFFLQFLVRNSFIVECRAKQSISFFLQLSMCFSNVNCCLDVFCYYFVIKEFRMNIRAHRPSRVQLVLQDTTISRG

SMILES	IC50 [1] [µM]	Ki (Cannabinoid receptor 2 [2]) [µM]	IC50 [3] [µM]	inhibition [4] [%]	Ki (Cannabinoid receptor 1) [µM]	inhibition (Cannabinoid receptor 2 [2]; concentration not given here) [%]	inhibition (Cannabinoid receptor 1) [%]	IC50 [5] [µM]	solubility [6]	IC50 (L6) [µM]	inhibition (Cannabinoid receptor 2 [7])
CC(C)=C[C@H]1C[C@]2(C)[C@H](CC[C@@]3(C)[C@H]2CC[C@H]2Cc4c([nH]c5ccccc45)[C@@]23C)O1	> 10	4.76	9.91	0	4.4						
COC(C)(C)/C=C/C[C@]1(C)[C@@H](O)CC[C@@]2(C)[C@H]1CC[C@H]1Cc3c([nH]c4ccccc34)[C@@]12C	> 10	> 10	13.4	31	> 10	33	39				
CC(C)=CCC[C@]1(C)[C@@H](O)CC[C@@]2(C)[C@H]1CC[C@H]1Cc3c([nH]c4ccccc34)[C@@]12C [EMINDOLE SB]	> 10	2.24		12	7.05			> 10			
CC(C)=CCC[C@]1(C)[C@@H](O[C@@H]2O[C@H](CO)[C@@H](O)[C@H](O)[C@@H]2O)CC[C@@]2(C)[C@H]1CC[C@H]1Cc3c([nH]c4ccccc34)[C@@]12C	> 10	10.6		13	10.6		30	> 10	soluble	58	Active
